Screening results: PubChem, several laboratories
procasp7 counter = procaspase-7 activators, primary screen, counter-screen for procaspase-3 activator project, biochemical, absorbance, HTS, human. Caspase-7 (Homo sapiens), P55210. recombinant procaspase-7, Ac-DEVD-pNA absorbance 405 nm; D23A/D198A/D206A triple mutant, cannot self-cleave; scale: DMSO 0, 5 µM enzyme 100. activation, % at 8.5 µM. actives 0.093% (n = 330,000). AID 463210, 2010;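 active = percent activation above the screen-wide mean plus 3 SD, cut at about 25% in these data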
Target sequence (P55210 whole entry D23A/D198A/D206A): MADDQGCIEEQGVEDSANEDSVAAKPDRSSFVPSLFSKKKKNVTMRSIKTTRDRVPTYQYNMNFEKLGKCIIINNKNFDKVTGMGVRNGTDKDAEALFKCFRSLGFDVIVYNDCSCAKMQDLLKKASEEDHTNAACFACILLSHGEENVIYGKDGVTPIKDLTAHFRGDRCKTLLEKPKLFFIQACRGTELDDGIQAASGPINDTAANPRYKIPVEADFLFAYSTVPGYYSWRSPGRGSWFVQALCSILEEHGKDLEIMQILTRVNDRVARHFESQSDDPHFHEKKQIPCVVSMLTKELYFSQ
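Assay system: Uncleavable procaspase-7 mutant enzyme | Input: 2 µM procaspase-7 mutant as dispensed | Timing: 1 h compound preincubation, 2 h substrate cleavage, 25 °C | Repeats: One well per compound | Control set: DMSO wells as 0%, DMSO with 5 µM added PC-7 as 100% | Technique: Epi-absorbance of released pNA at 405 nm, two timepoints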
proCasp3 act = activators of human procaspase-3 D3A mutant, primary screen, biochemical, absorbance, PC-3 D3A mutant, single concentration; Caspase-3 (Homo sapiens), P42574; recombinant procaspase-3 D3A, Ac-DEVD-pNA absorbance 405 nm; activation, % at 8.5 µM; actives 0.11% (n = 330,000); AID 463141, 2010;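 active = activation above the mean of all tested compounds plus 3 SD, cut at about 21% in these data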
Target sequence (P42574 whole entry D9A/D28A/D175A): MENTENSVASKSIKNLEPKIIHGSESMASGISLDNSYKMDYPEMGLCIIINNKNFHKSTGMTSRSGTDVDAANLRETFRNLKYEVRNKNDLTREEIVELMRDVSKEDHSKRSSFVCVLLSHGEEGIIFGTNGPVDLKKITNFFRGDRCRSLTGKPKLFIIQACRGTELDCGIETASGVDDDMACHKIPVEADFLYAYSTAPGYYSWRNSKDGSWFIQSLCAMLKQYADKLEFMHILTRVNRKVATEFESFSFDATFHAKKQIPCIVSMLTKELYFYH
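material = Procaspase-3 D3A mutant | probe or stimulus = Ac-DEVD-pNA | compound = single dose, 8.5 µM nominal compound, 0.8% DMSO | timing = 1 h preincubation, 2 h reaction | measured by = 405 nm absorbance of p-nitroaniline, reads at 0 and 120 min | benchmarks = DMSO-only low control, 5 µM PC-3 D3A high control | repeats = singlicate, each compound tested once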
aDG glyco act = activators of alpha-DG glycosylation, primary screen, uHTS, Pro5-aDG cells, AlphaScreen | alpha-DG glycosylation AlphaScreen (IIH6); 0% Pro5, 100% B10-LARGE cell signal | activation, % at 10 µM | actives 0.22% (n = 360,000);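 active = activation of at least 8% versus controls, or a plate z-score of at least 8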;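 note: Pro5 are CHO cells carrying HIG-tagged alpha-DG that lacks glycosylation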
NR3A LBD binder = binders of NR3A ligand-binding domain, primary screen, biophysical, differential scanning fluorimetry, uHTS; actives 2.5% (n = 340,000); NR3A LBD differential scanning fluorimetry, Tm shift; 0% = protein alone, 100% = glycine-bound protein; Glutamate receptor ionotropic, NMDA 3A (GRIN3A) ligand-binding domain; Tm shift relative to glycine control, % at 25 µM;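 active = melting temperature shift of at least 10% of the positive control shift, at one fixed dose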
MPTP inh = mitochondrial permeability transition pore inhibitors, primary screen, biochemical, isolated mouse mitochondria, absorbance. actives 1.4% (n = 360,000). Ca2+ swelling absorbance, 30 min. inhibition, % at 10 µM;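 active = inhibition of 50% or more, scaled per plate between neutral and stimulator controls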
Each line names hits and unclear results; the compound was inactive in the other large screens. Only some compounds are listed: those with a hit (about 3.7% of all), similar ones and a draw of the others.

Cc1c(C(=O)NCc2ccc(F)cc2)sc(=O)n1Cc1ccccc1F	none (no result: procasp7 counter, proCasp3 act, NR3A LBD binder)
O=C(Nc1ccc(NC(=O)c2cccc([N+](=O)[O-])c2)cc1)c1cccc([N+](=O)[O-])c1	none
CCOC(=O)c1cc(-c2ccc(OC)cc2)n(CCC(=O)NC2CCN(Cc3ccccc3)CC2)c1C	none
C[C@H](O)C#Cc1ccc2c(c1)O[C@@H](CN(C)Cc1ccc(-c3ccccc3)cc1)[C@H](C)CN([C@@H](C)CO)S2(=O)=O	none (no result: procasp7 counter, proCasp3 act, NR3A LBD binder)
O=c1c2ccccc2c(-c2cccc(C(F)(F)F)c2)nn1-c1ccccc1	none
O=C1CC(=O)N(C2CCCCC2)C(=O)N1c1ccccc1S(=O)(=O)Oc1ccccc1	none (no result: procasp7 counter, proCasp3 act, NR3A LBD binder)
S=C(NCc1ccncc1)Nc1ccc(Br)cc1	none
COc1cccc(S(=O)(=O)Nc2ccc(C(=O)Nc3ccncc3)cc2)c1	none
COc1cccc(/C=N/NC(=O)c2[nH]nc3c2CCc2ccccc2-3)c1	NR3A LBD binder 26
Oc1c(C=Nc2ccccc2Cl)[nH]c2ccccc12	none
COc1ccc(-c2cc(C3CCN(C(=O)OC(C)(C)C)CC3)[nH]n2)cc1	none
NC(N)=N/N=C/c1cc([N+](=O)[O-])ccc1O	none
CC(C)(C)c1ccc2c(c1)C(=O)c1ccccc1C2=O	NR3A LBD binder 24
CCCCCn1c(CN2CCN(c3cc(Cl)ccc3C)CC2)nc2c1c(=O)[nH]c(=O)n2C	NR3A LBD binder 24
O=C(NC(=S)Nc1nc(-c2ccccc2)cs1)c1ccco1	NR3A LBD binder 16
CC1(C(=O)O)CCC(C(=O)NNC(=O)c2ccccc2O)C1(C)C (configuration not stated)	none
O=C1c2ccccc2C(=O)c2c1oc(C(F)(F)F)c2C(=O)c1ccccc1	aDG glyco act 8.8
COCCNC(=O)C1(C)CCCN(C(=O)c2ccccc2)C1 (configuration not stated)	none (no result: procasp7 counter, proCasp3 act, NR3A LBD binder)
CCCCNS(=O)(=O)c1ccc(NC(=O)C2c3ccccc3Oc3ccccc32)cc1	NR3A LBD binder 19
Cc1c(O)ccc2c(CN3CCN(CCO)CC3)cc(=O)oc12	none
CCOC(=O)c1ccc(NS(=O)(=O)c2ccc(Cl)nc2)cc1	none (no result: aDG glyco act, NR3A LBD binder, MPTP inh)
CCCCn1c(SCC(=O)Nc2nnc(C(C)C)s2)nc2c1c(=O)n(C)c(=O)n2C	none
CCCN(Cc1nnc(-c2ccccc2Cl)o1)C(=O)c1oc2ccccc2c1C	none
Cc1ccc(C)c(-c2cc(C(=O)Nc3cccc(C(=O)O)c3)c3ccccc3n2)c1	none
CC1(C)Cc2c(cnn2-c2ccc(F)cc2)C(NC(=O)C2=CC(=O)CC(C)(C)O2)C1 (configuration not stated)	none (no result: procasp7 counter, proCasp3 act, NR3A LBD binder)
N#C/C(=C/c1ccc(N2CCCCC2)cc1)c1cccc(F)c1	NR3A LBD binder 11.6
Brc1ccc2[nH]c3c(N4CCc5ccccc5C4)ncnc3c2c1	none (no result: aDG glyco act, MPTP inh)
CC(O)C1C(=O)OC2(C)CC(C)(C)NC(=S)N12 (configuration not stated)	none
CCN(CC)C(=O)CSC(Nc1ccc(F)cc1)=C(C#N)C#N	none
O=C(Nc1ccc2c(c1)Cc1ccccc1-2)c1cccnc1	NR3A LBD binder 21.4
CCOc1ccc(-n2nc3ccc(NC(=O)c4ccc5c(c4)OCCO5)cc3n2)cc1	NR3A LBD binder 19
COc1ccc(-c2c(C)c3cc(O)ccc3oc2=O)cc1OC	NR3A LBD binder 42
CCOc1ccc(-c2cccc(NS(=O)(=O)c3cc([N+](=O)[O-])ccc3C)c2)nn1	NR3A LBD binder 11
CCOc1ccc(/C=C/C(=O)Nc2ccc(OC)cc2[N+](=O)[O-])cc1	NR3A LBD binder 28
O=S(=O)(N/N=C/c1c(F)cccc1Cl)c1ccccc1	NR3A LBD binder 10.2
Cc1cc(C)cc(Cn2cc(CN3CC(N4CCSCC4)CS3(=O)=O)nn2)c1 (configuration not stated)	none (no result: procasp7 counter, proCasp3 act, NR3A LBD binder)
C#CCNC(=O)c1ccc2sc([C@@H]3O[C@H](CO)[C@H](O)[C@H](O)[C@H]3O)nc2c1	none (no result: procasp7 counter, proCasp3 act, NR3A LBD binder)
CCOC(=O)c1cnn(-c2ccc(NS(=O)(=O)c3ccc(Cl)cc3)cc2)c1C(F)(F)F	NR3A LBD binder 15.9
O=C(N/N=C\c1ccc(-c2cccc(Cl)c2)o1)C(=O)NC1CCCC1	NR3A LBD binder 24
CN1/C(=C\C(=O)Nc2ccc(Br)cc2)C(C)(C)c2ccccc21	NR3A LBD binder 19.0
Cc1cc(Oc2ccc(N)cn2)ccc1Cl	NR3A LBD binder 14
O=C(NCCC(F)(F)F)C1Cc2c(-c3ccccc3Oc3ccccc3)ccnc2O1 (configuration not stated)	none (no result: procasp7 counter, proCasp3 act, NR3A LBD binder)
Cc1ccc(NC(=O)c2cc(C)nn2-c2ccccc2)cc1	none
CNc1c(NS(=O)(=O)c2cc(Cl)ccc2OC)c(=O)oc2ccccc12	none
O=C(N/N=C/c1ccc(F)c(F)c1)c1cc2c(s1)-c1ccccc1CC2	NR3A LBD binder 27
COc1ccccc1OC(C)C(=O)O (configuration not stated)	NR3A LBD binder 12.7
O=S(=O)(NC(CO)Cc1ccccc1)c1ccc(Br)cc1F (configuration not stated)	none (no result: procasp7 counter, proCasp3 act)
O=C(N/N=C/c1ccc2c(c1)OCO2)c1ccc(NC(=O)c2ccc(F)cc2)cc1	NR3A LBD binder 19
O=C(COC(=O)c1cccs1)NCCc1ccc(F)cc1	none (no result: procasp7 counter, proCasp3 act)
O=[N+]([O-])c1ccc(Nc2nc(N/N=C/c3cccc(F)c3)nc(N3CCCC3)n2)cc1	NR3A LBD binder 25
CCc1ccc(C(=O)Cn2ccsc2=N)cc1	NR3A LBD binder 39.4
Cc1ccc(OCC(O)CNC2CCCC2)c(C)c1 (configuration not stated)	none (no result: procasp7 counter, proCasp3 act)
O=C(O)c1ccccc1NS(=O)(=O)c1ccc(N/N=C/c2ccc(O)c(O)c2)c([N+](=O)[O-])c1	NR3A LBD binder 16.5 (no result: procasp7 counter, proCasp3 act)
CCCc1cc(-c2n[nH]c(=S)n2-c2cccc(C)c2)cs1	NR3A LBD binder 13.5
O=C(CN1CCN(Cc2ccccc2)CC1)NNC(=O)c1ccccc1	none
O=C(Nc1cc([N+](=O)[O-])ccc1O)c1cccc([N+](=O)[O-])c1	none
CC/C(=N\Nc1ccc([N+](=O)[O-])cc1[N+](=O)[O-])c1ccc(O)cc1	NR3A LBD binder 18
C/C(=N\Nc1nc(N)cc(Cl)n1)c1ccc(Cl)c(Cl)c1	NR3A LBD binder 18
O=C(NNc1nccc(C(F)(F)F)n1)Nc1cccc(Cl)c1	none
COc1cccc(Oc2ccc(N)cn2)c1	none
